Laboratory results reported in ChEMBL document CHEMBL1909525, “Synthesis and anticonvulsant activity of novel 2,6-diketopiperazine derivatives. Part 1: perhydropyrrole[1,2-a]pyrazines” (Eur J Med Chem, 2011).
Calls of active or inactive are those of the source. No cut-off for these calls is given here.

What was measured:
[1] = test system: Rattus norvegicus; assay: Anticonvulsant activity in po dosed albino Sprague-Dawley rat assessed as protection against subcutaneous metrazol-induced seizure after 0.25 hrs; type: functional
Method in brief: (§1)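 Rats dosed orally, compound in 0.5% methylcellulose. MES at 150 mA, 60 Hz, 0.2 s; scMET with pentylenetetrazole 70 mg/kg s.c. plus 30 min observation; rotorod for toxicity.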

[2] = test system: Rattus norvegicus; assay: Anticonvulsant activity in po dosed albino Sprague-Dawley rat assessed as time needs to show peak effect for protection against maximal electroshock-induced seizure after 0.25 hrs; type: functional; method in brief: as §1
[3] = Neurotoxicity in po dosed albino Sprague-Dawley rat assessed as motor impairment after 0.25 hrs by rotarod test; type: toxicity, organism-based; conditions: in vivo; method in brief: as §1
[4] = test system: Mus musculus; assay: Anticonvulsant activity in ip dosed albino Carworth Farms No.1 mouse assessed as time needs to show peak effect for electric-current for 3 secs-induced seizure after 0.25 hrs by 6Hz minimal clonic seizure test; type: functional
[5] = test system: Mus musculus; assay: Anticonvulsant activity in ip dosed albino Carworth Farms No.1 mouse assessed as protection against maximal electroshock-induced seizure after 0.25 hrs; type: functional; conditions: albino Carworth Farms No.1, ip
Method in brief: (§2)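 Mouse quantification at the time of peak effect, compound given i.p. in 0.5% methylcellulose. Groups of at least eight mice received varied doses until at least two points fell between 100 and 0% response. ED50 (MES, scMET) and TD50 (rotorod) with 95% CI by probit analysis (Finney). PI = TD50/ED50 MES.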

[6] = test system: Mus musculus; assay: Anticonvulsant activity in ip dosed albino Carworth Farms No.1 mouse assessed as protection against subcutaneous metrazol-induced seizure after 0.25 hrs; type: functional; conditions: albino Carworth Farms No.1, 0.25 h; method in brief: as §2
[7] = test system: Mus musculus; assay: Anticonvulsant activity in ip dosed albino Carworth Farms No.1 mouse assessed as protection against electric-current for 3 secs-induced seizure after 0.25 hrs by 6Hz minimal clonic seizure test; type: functional; conditions: albino Carworth Farms No.1, ip
[8] = test system: Mus musculus; assay: Anticonvulsant activity in ip dosed albino Carworth Farms No.1 mouse assessed as time needs to show peak effect for protection against maximal electroshock-induced seizure; type: functional
[9] = Neurotoxicity in ip dosed albino Carworth Farms No.1 mouse assessed as motor impairment after 0.25 hrs by rotarod test; type: toxicity, organism-based; conditions: Carworth Farms No.1 (albino), in vivo
Method in brief: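 Mouse quantification at the time of peak effect, compound given i.p. in 0.5% methylcellulose. Groups of at least eight mice received varied doses until at least two points fell between 100 and 0% response. PI = TD50/ED50 MES.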

[10] = test system: Mus musculus; assay: Anticonvulsant activity in albino Carworth Farms No.1 mouse assessed as protection against maximal electroshock-induced seizure at 100 mg/kg, ip after 0.5 hrs; type: functional, organism-based; parameters: dose 100 mg/kg
Method in brief: (§3)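 Mouse MES test with compound given i.p. (30, 100 or 300 mg/kg) in 0.5% methylcellulose; tested at 0.5 and 4 h. Corneal stimulus of 50 mA at 60 Hz for 0.2 s, electrodes primed with 0.5% butacaine in 0.9% NaCl. Protection is abolition of hindlimb tonic extension; scored as protected/tested.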

[11] = test system: Mus musculus; assay: Neurotoxicity in albino Carworth Farms No.1 mouse assessed as motor impairment at 100 mg/kg, ip after 0.5 hrs by rotarod test; type: toxicity, organism-based; parameters: dose 100 mg/kg, route intraperitoneal; conditions: in vivo
Method in brief: (§4)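 Rotorod neurotoxicity in mice at 6 r.p.m. Compound given i.p. (30, 100, 300 mg/kg) in 0.5% methylcellulose; tested at 30 min and 4 h. Impairment is inability to keep equilibrium on the rod for a given time; scored as impaired/tested.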

[12] = test system: Mus musculus; assay: Anticonvulsant activity in albino Carworth Farms No.1 mouse assessed as protection against subcutaneous metrazol-induced seizure at 300 mg/kg, ip after 4 hrs; type: functional, organism-based; parameters: dose 300 mg/kg
Method in brief: (§5)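 Mouse scMET test. Compound given i.p. (30, 100 or 300 mg/kg) in 0.5% methylcellulose. Pentylenetetrazole 85 mg/kg (CD97) given s.c. at 0.5 or 4 h, then mice observed for 30 min. Protection is absence of clonic spasms; scored as protected/tested.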

[13] = test system: Mus musculus; assay: Anticonvulsant activity in albino Carworth Farms No.1 mouse assessed as protection against maximal electroshock-induced seizure at 100 mg/kg, ip after 4 hrs; type: functional, organism-based; parameters: dose 100 mg/kg; method in brief: as §3
[14] = test system: Mus musculus; assay: Anticonvulsant activity in albino Carworth Farms No.1 mouse assessed as protection against maximal electroshock-induced seizure at 30 mg/kg, ip after 0.5 hrs; type: functional, organism-based; parameters: dose 30 mg/kg; method in brief: as §3
[15] = test system: Mus musculus; assay: Neurotoxicity in albino Carworth Farms No.1 mouse assessed as motor impairment at 300 mg/kg, ip after 4 hrs by rotarod test; type: toxicity, organism-based; parameters: dose 300 mg/kg, route intraperitoneal; conditions: in vivo; method in brief: as §4
[16] = test system: Mus musculus; assay: Anticonvulsant activity in albino Carworth Farms No.1 mouse assessed as protection against subcutaneous metrazol-induced seizure at 100 mg/kg, ip after 0.5 hrs; type: functional, organism-based; parameters: dose 100 mg/kg; method in brief: as §5
[17] = test system: Mus musculus; assay: Anticonvulsant activity in albino Carworth Farms No.1 mouse assessed as protection against subcutaneous metrazol-induced seizure at 100 mg/kg, ip after 4 hrs; type: functional, organism-based; parameters: dose 100 mg/kg; method in brief: as §5
[18] = test system: Mus musculus; assay: Neurotoxicity in albino Carworth Farms No.1 mouse assessed as motor impairment at 300 mg/kg, ip after 0.5 hrs by rotarod test; type: toxicity, organism-based; parameters: dose 300 mg/kg, route intraperitoneal; conditions: in vivo; method in brief: as §4
[19] = test system: Mus musculus; assay: Neurotoxicity in albino Carworth Farms No.1 mouse assessed as motor impairment at 30 mg/kg, ip after 4 hrs by rotarod test; type: toxicity, organism-based; parameters: dose 30 mg/kg, route intraperitoneal; conditions: in vivo; method in brief: as §4
[20] = test system: Mus musculus; assay: Anticonvulsant activity in albino Carworth Farms No.1 mouse assessed as protection against subcutaneous metrazol-induced seizure at 300 mg/kg, ip after 0.5 hrs; type: functional, organism-based; parameters: dose 300 mg/kg; method in brief: as §5
[21] = test system: Mus musculus; assay: Anticonvulsant activity in albino Carworth Farms No.1 mouse assessed as protection against maximal electroshock-induced seizure at 30 mg/kg, ip after 4 hrs; type: functional, organism-based; parameters: dose 30 mg/kg; method in brief: as §3
[22] = test system: Mus musculus; assay: Neurotoxicity in albino Carworth Farms No.1 mouse assessed as motor impairment at 30 mg/kg, ip after 0.5 hrs by rotarod test; type: toxicity, organism-based; parameters: dose 30 mg/kg, route intraperitoneal; conditions: in vivo; method in brief: as §4
[23] = test system: Mus musculus; assay: Anticonvulsant activity in albino Carworth Farms No.1 mouse assessed as protection against maximal electroshock-induced seizure at 300 mg/kg, ip after 4 hrs; type: functional, organism-based; parameters: dose 300 mg/kg; method in brief: as §3
[24] = test system: Mus musculus; assay: Anticonvulsant activity in albino Carworth Farms No.1 mouse assessed as protection against subcutaneous metrazol-induced seizure at 30 mg/kg, ip after 0.5 hrs; type: functional, organism-based; parameters: dose 30 mg/kg; method in brief: as §5
[25] = test system: Mus musculus; assay: Anticonvulsant activity in albino Carworth Farms No.1 mouse assessed as protection against maximal electroshock-induced seizure at 300 mg/kg, ip after 0.5 hrs; type: functional, organism-based; parameters: dose 300 mg/kg; method in brief: as §3
[26] = test system: Mus musculus; assay: Anticonvulsant activity in albino Carworth Farms No.1 mouse assessed as protection against subcutaneous metrazol-induced seizure at 30 mg/kg, ip after 4 hrs; type: functional, organism-based; parameters: dose 30 mg/kg; method in brief: as §5

SMILES	Time [4] [h]	Activity [10]	Activity [11]	Activity [12]	Activity [13]	Activity [14]	Activity [15]	Activity [16]	Activity [17]	Activity [18]	Activity [19]	Activity [20]	Activity [21]	Activity [22]	Activity [23]	Activity [24]	Activity [25]	Activity [26]	also measured
COC[C@@H](NC(C)=O)C(=O)NCc1ccccc1 [LACOSAMIDE]	0.5																		ED50 [1]: > 250 mg/kg; Time [2]: 0.5 h; TD50 at 0.25 h [3]: > 500 mg/kg; ED50 [5]: 4.46 mg/kg; ED50 [6]: > 25 mg/kg; ED50 [7]: 9.99 mg/kg; Time [8]: 0.5 h
CC[C@@H](C(N)=O)N1CCCC1=O	1																		TD50 at 0.25 h [9]: > 500 mg/kg
C[C@@H]1C(=O)NC(=O)[C@@H]2CCCN12		inactive	Non-toxic	inactive	inactive	inactive	Non-toxic	inactive	inactive	Non-toxic	Non-toxic	inactive	inactive	Non-toxic	inactive	inactive	inactive	inactive	
O=C1[C@@H]2CCCN2[C@H](c2ccccc2)C(=O)N1Cc1ccccc1		inactive	Non-toxic	inactive	inactive	inactive	Non-toxic	inactive	inactive	Non-toxic	Non-toxic	inactive	inactive	Non-toxic	inactive	inactive	inactive	inactive	
O=C1CN2CCC[C@H]2C(=O)N1		inactive	Non-toxic	inactive	inactive	inactive	Non-toxic	inactive	inactive	Non-toxic	Non-toxic	inactive	inactive	Non-toxic	inactive	inactive	inactive	inactive	
